Key:
Type in all cases: functional
Escherichia coli = assay: Antibacterial activity was evaluated against Escherichia coli
Summary of the method: (§1)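 MIC against aerobic bacteria, measured at Bayer AG, by standard agar dilution or broth microdilution per NCCLS M7-A5 guidelines. MIC taken as lowest concentration visibly inhibiting growth after in vitro incubation, read when untreated culture growth becomes visible; expressed as log 1/C.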

Staphylococcus aureus = assay: Antibacterial activity was evaluated against Staphylococcus aureus; summary of the method: as §1
Pseudomonas aeruginosa = assay: Antibacterial activity was evaluated against Pseudomonas aeruginosa; summary of the method: as §1
Enterococcus faecalis = assay: Antibacterial activity evaluated against Enterococcus faecalis; summary of the method: as §1

SMILES: CN1CCC[C@@H]2CN(c3c(F)cc4c(=O)c(C(=O)O)cn(C5CC5)c4c3Cl)C[C@@H]21
- Log 1/C (Escherichia coli): 7.15
- Log 1/C (Staphylococcus aureus): 6.83
- Log 1/C (Pseudomonas aeruginosa): 5.32
- Log 1/C (Enterococcus faecalis): 6.23

SMILES: O=C(O)c1cn(C2CC2)c2c(Cl)c(N3C[C@@H]4CCCN[C@@H]4C3)c(F)cc2c1=O
- Log 1/C (Escherichia coli): 8.05
- Log 1/C (Staphylococcus aureus): 7.75
- Log 1/C (Pseudomonas aeruginosa): 6.25
- Log 1/C (Enterococcus faecalis): 7.16

SMILES: CC1=C(C)n2cc(C(=O)O)c(=O)c3c(F)c(F)c(N4CCN(C5CC5)CC4)c(c32)O1
- Log 1/C (Escherichia coli): 4.12
- Log 1/C (Staphylococcus aureus): 4.42
- Log 1/C (Pseudomonas aeruginosa): 3.51
- Log 1/C (Enterococcus faecalis): 4.12

SMILES: O=C(O)c1c(=O)c2cc(F)c(N3C[C@@H]4CCCN[C@@H]4C3)c3c2n2c(csc12)CS3
- Log 1/C (Escherichia coli): 7.16
- Log 1/C (Staphylococcus aureus): 6.86
- Log 1/C (Pseudomonas aeruginosa): 5.63
- Log 1/C (Enterococcus faecalis): 6.54

SMILES: O=C(O)c1cn(C(CF)CF)c2cc(N3C[C@@H]4CCCN[C@@H]4C3)c(F)cc2c1=O
- Log 1/C (Escherichia coli): 5.61
- Log 1/C (Staphylococcus aureus): 5.01
- Log 1/C (Pseudomonas aeruginosa): 4.11
- Log 1/C (Enterococcus faecalis): 5.01

SMILES: CN1CCN(c2c(F)cc3c(=O)c(C(=O)O)cn(CF)c3c2F)CC1
- Log 1/C (Escherichia coli): 7.07
- Log 1/C (Staphylococcus aureus): 5.85
- Log 1/C (Pseudomonas aeruginosa): 5.85
- Log 1/C (Enterococcus faecalis): 5.55

SMILES: O=C(O)c1cn(C2CC2)c2cc(N3CCN(C(CO)(CO)CO)CC3)c(F)cc2c1=O
- Log 1/C (Escherichia coli): 5.34
- Log 1/C (Staphylococcus aureus): 4.74
- Log 1/C (Pseudomonas aeruginosa): 3.53
- Log 1/C (Enterococcus faecalis): 4.13

SMILES: O=C(O)c1cn2c3c(c(N4CCN(C5CC5)CC4)c(F)cc3c1=O)OC1=C2CCC1
- Log 1/C (Escherichia coli): 4.15
- Log 1/C (Staphylococcus aureus): 4.75
- Log 1/C (Pseudomonas aeruginosa): 3.54
- Log 1/C (Enterococcus faecalis): 4.75

SMILES: COc1c(N2CC3=C(CN(C)CC3)C2)c(F)cc2c(=O)c(C(=O)O)cn(C3CC3)c12
- Log 1/C (Escherichia coli): 6.84
- Log 1/C (Staphylococcus aureus): 6.84
- Log 1/C (Pseudomonas aeruginosa): 5.32
- Log 1/C (Enterococcus faecalis): 6.52

SMILES: C[C@H]1COc2c(N3C[C@H]4CCCN[C@H]4C3)c(F)cc3c(=O)c(C(=O)O)cn1c23
- Log 1/C (Escherichia coli): 6.19
- Log 1/C (Staphylococcus aureus): 5.89
- Log 1/C (Pseudomonas aeruginosa): 5.29
- Log 1/C (Enterococcus faecalis): 5.89

SMILES: CN1CCN(c2cc3c(c(Cl)c2F)c(=O)c(C(=O)O)cn3C2CC2)CC1
- Log 1/C (Escherichia coli): 7.1
- Log 1/C (Staphylococcus aureus): 6.48
- Log 1/C (Pseudomonas aeruginosa): 5.28
- Log 1/C (Enterococcus faecalis): 5.88

SMILES: O=C(O)c1cn(C2CC2)c2c(F)c(N3C[C@@H]4CCCN[C@@H]4C3)c(F)cc2c1=O
- Log 1/C (Escherichia coli): 8.02
- Log 1/C (Staphylococcus aureus): 7.44
- Log 1/C (Pseudomonas aeruginosa): 6.23
- Log 1/C (Enterococcus faecalis): 6.84

SMILES: O=C(O)c1cn(C2CCOCC2)c2cc(N3CCNCC3)c(F)cc2c1=O
- Log 1/C (Escherichia coli): 3.77
- Log 1/C (Staphylococcus aureus): 4.07
- Log 1/C (Pseudomonas aeruginosa): 3.47
- Log 1/C (Enterococcus faecalis): 4.07

SMILES: C=CCN1CCN(c2cc3c(cc2F)c(=O)c(C(=O)O)cn3C2CC2)CC1
- Log 1/C (Escherichia coli): 6.82
- Log 1/C (Staphylococcus aureus): 6.21
- Log 1/C (Pseudomonas aeruginosa): 5.31
- Log 1/C (Enterococcus faecalis): 5.61

SMILES: O=C(O)c1cn(C2CC2)c2cc(N3CCN(c4ncccn4)CC3)c(F)cc2c1=O
- Log 1/C (Escherichia coli): 4.41
- Log 1/C (Staphylococcus aureus): 5.01
- Log 1/C (Pseudomonas aeruginosa): 3.5
- Log 1/C (Enterococcus faecalis): 4.71

SMILES: CSc1cc2c(=O)c(C(=O)O)cn(C3CC3)c2c(SC)c1SC
- Log 1/C (Escherichia coli): 4.36
- Log 1/C (Staphylococcus aureus): 4.96
- Log 1/C (Pseudomonas aeruginosa): 3.46
- Log 1/C (Enterococcus faecalis): 3.76

SMILES: O=C(O)c1cn(C2CC2)c2cc(N3C[C@H]4CCCN[C@H]4C3)c(F)cc2c1=O
- Log 1/C (Escherichia coli): 6.82
- Log 1/C (Staphylococcus aureus): 6.21
- Log 1/C (Pseudomonas aeruginosa): 5.61
- Log 1/C (Enterococcus faecalis): 5.91

SMILES: O=C(O)c1cn(C2CC2)c2cc(N3CCN(C4CC4)CC3)c(F)cc2c1=O
- Log 1/C (Escherichia coli): 7.08
- Log 1/C (Staphylococcus aureus): 6.17
- Log 1/C (Pseudomonas aeruginosa): 4.67
- Log 1/C (Enterococcus faecalis): 5.57

SMILES: CO/N=C/Cn1cc(C(=O)O)c(=O)c2cc(F)c(N3CCN(C)CC3)c(F)c21
- Log 1/C (Escherichia coli): 5.29
- Log 1/C (Staphylococcus aureus): 4.39
- Log 1/C (Pseudomonas aeruginosa): 4.39
- Log 1/C (Enterococcus faecalis): 3.49

SMILES: CN1CCC[C@H]2CN(c3c(F)cc4c(=O)c(C(=O)O)cn(C5CC5)c4c3Cl)C[C@H]21
- Log 1/C (Escherichia coli): 7.45
- Log 1/C (Staphylococcus aureus): 7.13
- Log 1/C (Pseudomonas aeruginosa): 5.62
- Log 1/C (Enterococcus faecalis): 6.84

SMILES: C#Cc1c(N2C[C@@H]3CCCN[C@@H]3C2)c(F)cc2c(=O)c(C(=O)O)cn(C3CC3)c12
- Log 1/C (Escherichia coli): 7.7
- Log 1/C (Staphylococcus aureus): 7.7
- Log 1/C (Pseudomonas aeruginosa): 5.9
- Log 1/C (Enterococcus faecalis): 7.7

SMILES: O=C(O)c1cn(C2CC2)c2c([N+](=O)[O-])c(N3CCOCC3)c(F)cc2c1=O
- Log 1/C (Escherichia coli): 5.58
- Log 1/C (Staphylococcus aureus): 5.58
- Log 1/C (Pseudomonas aeruginosa): 3.77
- Log 1/C (Enterococcus faecalis): 4.67

SMILES: CN1Cc2csc3c(C(=O)O)c(=O)c4cc(F)c(N5CCNCC5)c1c4n23
- Log 1/C (Escherichia coli): 7.11
- Log 1/C (Staphylococcus aureus): 6.81
- Log 1/C (Pseudomonas aeruginosa): 5.89
- Log 1/C (Enterococcus faecalis): 6.49

SMILES: O=C(O)c1cn(C2C[C@@H]2F)c2c(Cl)c(N3C[C@H]4CCCN[C@H]4C3)ccc2c1=O (stereo partly specified)
- Log 1/C (Escherichia coli): 7.13
- Log 1/C (Staphylococcus aureus): 6.51
- Log 1/C (Pseudomonas aeruginosa): 5.61
- Log 1/C (Enterococcus faecalis): 6.51

SMILES: CN1CCN(c2c(F)cc3c(=O)c(C(=O)O)cn4c3c2OC(C(C)(C)C)=C4)CC1
- Log 1/C (Escherichia coli): 4.44
- Log 1/C (Staphylococcus aureus): 3.84
- Log 1/C (Pseudomonas aeruginosa): 3.53
- Log 1/C (Enterococcus faecalis): 4.14

SMILES: O=C(O)c1cn(C2CC2)c2c(F)c(N3Cc4cccnc4C3)c(F)cc2c1=O
- Log 1/C (Escherichia coli): 6.53
- Log 1/C (Staphylococcus aureus): 7.44
- Log 1/C (Pseudomonas aeruginosa): 5.02
- Log 1/C (Enterococcus faecalis): 7.73

SMILES: C[C@H]1COc2c(N3C[C@@H]4CCCN[C@@H]4C3)c(F)cc3c(=O)c(C(=O)O)cn1c23
- Log 1/C (Escherichia coli): 6.8
- Log 1/C (Staphylococcus aureus): 6.19
- Log 1/C (Pseudomonas aeruginosa): 5.59
- Log 1/C (Enterococcus faecalis): 6.19

SMILES: O=C(O)c1cn(C2CC2)c2cc(N3CCN(c4ccncc4)CC3)c(F)cc2c1=O
- Log 1/C (Escherichia coli): 5.91
- Log 1/C (Staphylococcus aureus): 5.61
- Log 1/C (Pseudomonas aeruginosa): 3.5
- Log 1/C (Enterococcus faecalis): 4.71

SMILES: CC(=O)N1CCC[C@H]2CN(c3c(F)cc4c(=O)c(C(=O)O)cn(C5CC5)c4c3Cl)C[C@H]21
- Log 1/C (Escherichia coli): 5.35
- Log 1/C (Staphylococcus aureus): 5.95
- Log 1/C (Pseudomonas aeruginosa): 3.84
- Log 1/C (Enterococcus faecalis): 5.65

SMILES: O=C(O)c1cn(C2CC2)c2c(Cl)c(N3CCCCC3)c(F)cc2c1=O
- Log 1/C (Escherichia coli): 6.46
- Log 1/C (Staphylococcus aureus): 7.42
- Log 1/C (Pseudomonas aeruginosa): 5.26
- Log 1/C (Enterococcus faecalis): 6.79

SMILES: O=C(O)c1cn(C2CC2)c2c(F)c(N3C[C@@H]4OCCN[C@@H]4C3)c(F)c(Br)c2c1=O
- Log 1/C (Escherichia coli): 6.58
- Log 1/C (Staphylococcus aureus): 6.27
- Log 1/C (Pseudomonas aeruginosa): 4.47
- Log 1/C (Enterococcus faecalis): 5.37

SMILES: O=C(O)c1cn2c3c(c(N4CCNCC4)c(F)cc3c1=O)OC=C2COCc1ccccc1
- Log 1/C (Escherichia coli): 3.55
- Log 1/C (Staphylococcus aureus): 4.15
- Log 1/C (Pseudomonas aeruginosa): 3.55
- Log 1/C (Enterococcus faecalis): 4.15

SMILES: O=C(O)c1cn(C2CC2)c2c(F)c(N3C4CCC3CC4)c(F)cc2c1=O
- Log 1/C (Escherichia coli): 5.86
- Log 1/C (Staphylococcus aureus): 5.86
- Log 1/C (Pseudomonas aeruginosa): 4.35
- Log 1/C (Enterococcus faecalis): 5.26

SMILES: C#CCN1CCN(c2c(F)cc3c(=O)c(C(=O)O)cn(C4CC4)c3c2Cl)CC1
- Log 1/C (Escherichia coli): 6.83
- Log 1/C (Staphylococcus aureus): 6.21
- Log 1/C (Pseudomonas aeruginosa): 5.01
- Log 1/C (Enterococcus faecalis): 5.61

SMILES: CN1CCN(c2nc3c(cc2Cl)c(=O)c(C(=O)O)cn3C2CC2)CC1
- Log 1/C (Escherichia coli): 6.77
- Log 1/C (Staphylococcus aureus): 4.96
- Log 1/C (Pseudomonas aeruginosa): 4.96
- Log 1/C (Enterococcus faecalis): 4.35

SMILES: CC1CN(c2c(F)cc3c(=O)c(C(=O)O)cn(C4CC4)c3c2Cl)CC(C)N1 (stereo unspecified)
- Log 1/C (Escherichia coli): 7.16
- Log 1/C (Staphylococcus aureus): 6.54
- Log 1/C (Pseudomonas aeruginosa): 5.63
- Log 1/C (Enterococcus faecalis): 5.93

SMILES: N[C@@]12C=CC=CC1CN(c1c(F)cc3c(=O)c(C(=O)O)cn([C@@H]4C[C@@H]4F)c3c1Cl)C2 (stereo partly specified)
- Log 1/C (Escherichia coli): 8.06
- Log 1/C (Staphylococcus aureus): 8.06
- Log 1/C (Pseudomonas aeruginosa): 6.56
- Log 1/C (Enterococcus faecalis): 7.16

SMILES: CCOc1c(F)cc2c(=O)c(C(=O)O)cn(C(C)(C)CF)c2c1Cl
- Log 1/C (Escherichia coli): 4.35
- Log 1/C (Staphylococcus aureus): 4.95
- Log 1/C (Pseudomonas aeruginosa): 3.45
- Log 1/C (Enterococcus faecalis): 4.05

SMILES: CO/N=C/Cn1cc(C(=O)O)c(=O)c2cc(F)c(N3C[C@@H]4CCCN(C)[C@@H]4C3)c(F)c21
- Log 1/C (Escherichia coli): 5.62
- Log 1/C (Staphylococcus aureus): 5.62
- Log 1/C (Pseudomonas aeruginosa): 4.42
- Log 1/C (Enterococcus faecalis): 4.42

Source: ChEMBL document CHEMBL1148326, “Chemometric studies on the bactericidal activity of quinolones via an extended VolSurf approach” (2004)
